Data set [1] concerns the target Neuronal acetylcholine receptor; alpha3/beta4 (Rattus norvegicus, UniProt P04757+P12392). The data set is described as follows: Displacement of [3H]epibatidine from rat alpha3beta4 nAChR by liquid scintillation counting. Type of data set: protein-complex assay. (In a radioligand displacement assay an active substance lowers the binding of a labelled ligand.)
In data set [2] the target is Neuronal acetylcholine receptor; alpha4/beta4 (Rattus norvegicus, UniProt P09483+P12392). The data set is described as follows: Displacement of [3H]epibatidine from rat alpha4beta4 nAChR by liquid scintillation counting. Type of data set: protein-complex assay.
In data set [3] the target is Neuronal acetylcholine receptor; alpha2/beta2 (Rattus norvegicus, UniProt P12389+P12390). The data set is described as follows: Displacement of [3H]epibatidine from rat alpha2beta2 nAChR by liquid scintillation counting. It counts as protein-complex assay.
Data set [4] has as its target Neuronal acetylcholine receptor; alpha4/beta2 (Rattus norvegicus, UniProt P09483+P12390). The data set can be described thus: Displacement of [3H]epibatidine from rat alpha4beta2 nAChR by liquid scintillation counting. It counts as protein-complex assay.
The target of data set [5] is Neuronal acetylcholine receptor; alpha3/beta2 (Rattus norvegicus, UniProt P04757+P12390). The data set can be described thus: Displacement of [3H]epibatidine from rat alpha3beta2 nAChR by liquid scintillation counting. Type of data set: protein-complex assay.
Data set [6] addresses Neuronal acetylcholine receptor; alpha2/beta4 (Rattus norvegicus, UniProt P12389+P12392). The data set is described as follows: Displacement of [3H]epibatidine from rat alpha2beta4 nAChR by liquid scintillation counting. It counts as protein-complex assay.
A short description of data set [7]: Displacement of [3H]epibatidine from rat forebrain alpha4beta2* nAChR by liquid scintillation counting.
For data set [8], the target named is T1, Acetylcholine receptor; alpha1/beta1/delta/gamma (Homo sapiens, UniProt P02708+P07510+P11230+Q07001). The data set is described as follows: Antagonist activity at alpha1beta1gammadelta nAChR in human TE671/RD cells assessed as reduction in carbamylcholine induced 86Rb+ efflux preincubated for 10 mins followed by carbamylcholine addition measured after 5 mins by Cherenkov counting. Type of data set: cell-based. In outline: (§1)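 Same 86Rb+-loaded cells and pH 7.4 efflux buffer. Cells lysed in 0.1 M NaOH/0.1% SDS and Cerenkov counted. Specific efflux = total minus nonspecific (mecamylamine-blocked); inactivation IC50 derived from inhibition of carbamylcholine response.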

Data set [9] can be described thus: Antagonist activity at alpha3beta4* in human SH-SY5Y cells assessed as reduction in carbamylcholine induced 86Rb+ efflux preincubated for 10 mins followed by carbamylcholine addition measured after 5 mins by Cherenkov counting. Type of data set: cell-based. In outline:
as §1

Data set [10] is described as follows: Agonist activity at alpha3beta4* nAChR in human SH-SY5Y cells after 9.5 mins by 86Rb+ efflux assay. It counts as cell-based. The procedure, abridged:
(§2)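 86Rb+ efflux: cells loaded with ~350,000 cpm 86Rb+ at least 4 h (typically overnight), rinsed with efflux buffer pH 7.4 (130 mM NaCl, 5.4 mM KCl, 2 mM CaCl2, 50 mM HEPES, 5 mM glucose). Test drug alone applied 9.5 min. Efflux normalized, after nonspecific subtraction, to specific efflux of fully efficacious carbamylcholine control; nonspecific defined with carbamylcholine plus mecamylamine; EC50 derived.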

For data set [11], the target named is T1, Acetylcholine receptor; alpha1/beta1/delta/gamma. The data set is described as follows: Agonist activity at alpha1beta1gammadelta nAChR in human TE671/RD cells after 9.5 mins by 86Rb+ efflux assay. It counts as cell-based. In outline: as §2
Data set [12] can be described thus: Antidepressant activity in C57BL6 mouse at 10 mg/kg, ip administered 15 mins prior to testing by SmartCube automated system based method. Type of data set: functional, organism-based. In outline: (§3)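 Male C57 BL6 mice, group-housed 4 per cage, 22 °C, 12 h light-dark. Compound dissolved in water, given i.p. at 10 mL/kg, 15 min before automated SmartCube session; behaviour captured by digital video and classified by computer algorithms into a behavioural signature.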

Data set [13] has as its target T2, Neuronal acetylcholine receptor; alpha4/beta2 (Homo sapiens, UniProt P17787+P43681). The data set is described as follows: Agonist activity at human (alpha4beta2 )2beta2 expressed in human SH-EP1 cells after 9.5 mins by 86Rb+ efflux assay relative to carbamylcholine. Type of data set: cell-based.
The target of data set [14] is T2, Neuronal acetylcholine receptor; alpha4/beta2. The data set is described as follows: Antagonist activity at human alpha4beta2 expressed in human SH-EP1 cells assessed as reduction in carbamylcholine induced 86Rb+ efflux preincubated for 10 mins followed by carbamylcholine addition measured after 5 mins by Cherenkov counting. Type of data set: cell-based. The procedure, abridged: as §1

The target is the same in data set [15]. The data set can be described thus: Agonist activity at human (alpha4beta2 )2alpha4 expressed in human SH-EP1 cells after 9.5 mins by 86Rb+ efflux assay relative to carbamylcholine. It counts as cell-based.
Data set [16] has the same target. The data set is described as follows: Agonist activity at human alpha4beta2 nAChR expressed in human SH-EP1 cells after 9.5 mins by 86Rb+ efflux assay. Type of data set: cell-based.
The target of data set [17] is alpha3beta4 nAChR (neuronal acetylcholine receptor alpha3/beta4) (Rattus norvegicus, UniProt P04757+P12392). The data set can be described thus: Displacement of [3H]epibatidine from rat alpha3beta4 nAChR at 10 uM by liquid scintillation counting. Conditions: probe [3H]epibatidine.
The nature of data set [18]: Antidepressant activity in po dosed BALB/cJ mouse assessed as decrease in immobility time administered 30 mins and measured over 6 mins by classical Porsolt's forced swim test. Type of data set: functional, organism-based. In outline: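 Male BALB/cJ mice, 8–10 weeks, dosed po in water (10 mL/kg) at 1 and 10 mg/kg; water vehicle, sertraline 20 mg/kg ip as positive control. 30 min later placed in 1 L beaker with 12 cm of 23 °C water; immobility recorded over 6-min trial, total time analysed by ANOVA.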

A short description of data set [19]: Antidepressant activity in C57BL6 mouse at 5 mg/kg, ip administered 15 mins prior to testing by SmartCube automated system based method. It counts as functional, organism-based. The procedure, abridged: as §3

Usually Ki stands for a dissociation constant, usually derived from enzyme kinetics or from competition with a known ligand. Read a high Ki as a looser hold on the target. What is called IC50 is the concentration needed to halve the response being measured. A word on the EC50: it is the concentration that produces a half-maximal response. Lower therefore signals greater potency. As a reminder, the pIC50 is −log10 of the IC50, conventionally taken in molar units. A word on the pEC50: it is the EC50 on a negative log10 scale, so that one unit is a factor of ten. Read a low pEC50 as a large EC50. What is called inhibition is the share of the control response that was lost under treatment. Low readings indicate a weak effect, high ones a strong effect.

Structures are written as SMILES. Active and inactive are the calls of the source. No cut-off for these calls is given here.

Neuronal acetylcholine receptor; alpha3/beta2, sequence (P04757 whole entry): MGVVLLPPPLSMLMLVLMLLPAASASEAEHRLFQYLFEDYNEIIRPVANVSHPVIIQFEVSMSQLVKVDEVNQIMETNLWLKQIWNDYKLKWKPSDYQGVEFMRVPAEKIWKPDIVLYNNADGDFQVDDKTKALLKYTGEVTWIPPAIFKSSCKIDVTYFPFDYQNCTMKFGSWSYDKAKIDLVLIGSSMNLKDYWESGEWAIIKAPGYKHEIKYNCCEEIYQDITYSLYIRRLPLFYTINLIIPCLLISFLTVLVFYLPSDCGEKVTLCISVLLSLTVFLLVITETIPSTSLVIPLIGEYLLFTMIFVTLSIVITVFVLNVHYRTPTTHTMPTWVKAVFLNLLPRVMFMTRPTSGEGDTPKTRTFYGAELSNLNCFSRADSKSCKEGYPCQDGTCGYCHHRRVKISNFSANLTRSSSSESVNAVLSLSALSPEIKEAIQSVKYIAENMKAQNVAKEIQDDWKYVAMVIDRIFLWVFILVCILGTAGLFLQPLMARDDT
Neuronal acetylcholine receptor; alpha3/beta2, sequence (P12390 whole entry): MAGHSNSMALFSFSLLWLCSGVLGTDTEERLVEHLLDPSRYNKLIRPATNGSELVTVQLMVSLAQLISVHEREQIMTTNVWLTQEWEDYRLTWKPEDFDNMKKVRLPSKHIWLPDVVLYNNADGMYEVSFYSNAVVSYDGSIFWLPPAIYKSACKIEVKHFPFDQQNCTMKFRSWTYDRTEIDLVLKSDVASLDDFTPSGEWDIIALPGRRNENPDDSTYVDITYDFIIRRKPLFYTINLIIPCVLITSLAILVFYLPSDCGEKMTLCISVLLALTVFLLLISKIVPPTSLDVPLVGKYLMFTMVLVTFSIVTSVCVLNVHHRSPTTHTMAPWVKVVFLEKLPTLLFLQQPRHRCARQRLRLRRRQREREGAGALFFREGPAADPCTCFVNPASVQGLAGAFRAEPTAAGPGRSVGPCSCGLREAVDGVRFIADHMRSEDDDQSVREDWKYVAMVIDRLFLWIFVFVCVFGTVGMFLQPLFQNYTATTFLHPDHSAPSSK
Neuronal acetylcholine receptor; alpha3/beta4, sequence (P04757 whole entry): as the sequence (P04757 whole entry) above
Neuronal acetylcholine receptor; alpha3/beta4, sequence (P12392 whole entry): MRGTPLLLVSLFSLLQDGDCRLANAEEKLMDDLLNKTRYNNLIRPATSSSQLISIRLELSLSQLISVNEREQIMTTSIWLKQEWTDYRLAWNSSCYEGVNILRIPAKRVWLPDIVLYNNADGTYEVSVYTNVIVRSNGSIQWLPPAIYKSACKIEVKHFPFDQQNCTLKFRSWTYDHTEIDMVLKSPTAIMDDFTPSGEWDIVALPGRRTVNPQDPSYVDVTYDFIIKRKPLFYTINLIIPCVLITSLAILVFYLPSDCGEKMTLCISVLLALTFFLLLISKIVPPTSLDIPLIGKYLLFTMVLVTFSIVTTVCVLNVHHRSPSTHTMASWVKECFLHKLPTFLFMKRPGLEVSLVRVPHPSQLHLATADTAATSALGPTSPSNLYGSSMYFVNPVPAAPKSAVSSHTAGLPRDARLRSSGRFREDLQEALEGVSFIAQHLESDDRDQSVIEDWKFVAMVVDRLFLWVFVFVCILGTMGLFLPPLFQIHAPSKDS
T2 sequence (P17787 whole entry): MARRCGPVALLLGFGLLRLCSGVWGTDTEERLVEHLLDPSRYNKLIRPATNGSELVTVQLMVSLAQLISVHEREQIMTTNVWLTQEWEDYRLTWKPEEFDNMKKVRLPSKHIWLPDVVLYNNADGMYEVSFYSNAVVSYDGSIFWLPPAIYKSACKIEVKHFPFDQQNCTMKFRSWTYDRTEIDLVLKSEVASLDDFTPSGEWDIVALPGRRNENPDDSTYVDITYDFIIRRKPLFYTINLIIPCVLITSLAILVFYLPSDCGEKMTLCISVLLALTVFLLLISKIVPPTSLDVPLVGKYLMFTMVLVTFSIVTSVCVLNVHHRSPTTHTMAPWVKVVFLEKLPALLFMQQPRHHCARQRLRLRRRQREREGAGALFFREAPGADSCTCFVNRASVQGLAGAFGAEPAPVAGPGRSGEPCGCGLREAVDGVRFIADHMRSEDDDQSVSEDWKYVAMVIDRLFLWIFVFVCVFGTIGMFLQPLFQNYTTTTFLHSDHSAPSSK
T2 sequence (P43681 whole entry): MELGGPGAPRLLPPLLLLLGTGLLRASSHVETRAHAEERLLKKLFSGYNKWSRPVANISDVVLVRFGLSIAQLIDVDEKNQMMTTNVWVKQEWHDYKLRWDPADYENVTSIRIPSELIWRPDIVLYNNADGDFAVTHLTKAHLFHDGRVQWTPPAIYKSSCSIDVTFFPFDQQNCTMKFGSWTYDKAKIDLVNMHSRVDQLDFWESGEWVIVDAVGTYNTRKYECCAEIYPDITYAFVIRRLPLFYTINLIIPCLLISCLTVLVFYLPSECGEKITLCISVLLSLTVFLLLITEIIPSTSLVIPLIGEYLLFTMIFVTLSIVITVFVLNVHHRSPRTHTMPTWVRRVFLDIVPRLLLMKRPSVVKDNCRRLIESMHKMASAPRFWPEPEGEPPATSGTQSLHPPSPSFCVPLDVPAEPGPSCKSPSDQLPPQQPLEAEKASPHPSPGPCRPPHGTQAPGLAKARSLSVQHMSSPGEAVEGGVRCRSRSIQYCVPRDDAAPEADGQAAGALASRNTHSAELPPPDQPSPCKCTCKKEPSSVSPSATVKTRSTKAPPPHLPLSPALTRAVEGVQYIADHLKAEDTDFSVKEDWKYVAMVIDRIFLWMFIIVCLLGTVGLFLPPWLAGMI
T1 sequence (P02708 whole entry): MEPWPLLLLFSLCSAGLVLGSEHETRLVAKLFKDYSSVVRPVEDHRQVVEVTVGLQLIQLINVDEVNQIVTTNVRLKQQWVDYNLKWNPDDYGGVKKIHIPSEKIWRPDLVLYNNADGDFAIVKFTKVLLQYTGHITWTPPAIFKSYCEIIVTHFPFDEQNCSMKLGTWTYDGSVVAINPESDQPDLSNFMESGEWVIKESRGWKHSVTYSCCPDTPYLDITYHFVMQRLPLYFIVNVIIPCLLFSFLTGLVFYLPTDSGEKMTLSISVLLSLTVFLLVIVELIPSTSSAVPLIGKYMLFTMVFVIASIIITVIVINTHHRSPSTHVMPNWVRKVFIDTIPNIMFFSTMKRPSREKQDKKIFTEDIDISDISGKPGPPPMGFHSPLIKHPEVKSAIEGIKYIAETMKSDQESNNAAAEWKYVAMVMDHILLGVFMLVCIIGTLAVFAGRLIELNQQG
T1 sequence (P07510 whole entry): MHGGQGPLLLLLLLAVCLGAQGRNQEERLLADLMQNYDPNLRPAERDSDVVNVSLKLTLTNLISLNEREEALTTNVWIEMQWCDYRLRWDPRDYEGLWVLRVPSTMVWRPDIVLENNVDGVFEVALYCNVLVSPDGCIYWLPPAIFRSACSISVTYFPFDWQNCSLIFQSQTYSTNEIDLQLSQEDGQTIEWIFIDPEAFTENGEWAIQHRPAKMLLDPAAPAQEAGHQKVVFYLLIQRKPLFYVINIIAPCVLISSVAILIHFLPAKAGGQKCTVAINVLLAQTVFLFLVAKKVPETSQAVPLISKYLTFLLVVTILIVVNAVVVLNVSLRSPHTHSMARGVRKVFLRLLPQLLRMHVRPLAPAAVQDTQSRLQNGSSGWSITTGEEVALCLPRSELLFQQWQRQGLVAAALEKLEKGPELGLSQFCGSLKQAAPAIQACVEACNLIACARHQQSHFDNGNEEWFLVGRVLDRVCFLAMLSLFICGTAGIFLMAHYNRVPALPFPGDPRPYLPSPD
T1 sequence (P11230 whole entry): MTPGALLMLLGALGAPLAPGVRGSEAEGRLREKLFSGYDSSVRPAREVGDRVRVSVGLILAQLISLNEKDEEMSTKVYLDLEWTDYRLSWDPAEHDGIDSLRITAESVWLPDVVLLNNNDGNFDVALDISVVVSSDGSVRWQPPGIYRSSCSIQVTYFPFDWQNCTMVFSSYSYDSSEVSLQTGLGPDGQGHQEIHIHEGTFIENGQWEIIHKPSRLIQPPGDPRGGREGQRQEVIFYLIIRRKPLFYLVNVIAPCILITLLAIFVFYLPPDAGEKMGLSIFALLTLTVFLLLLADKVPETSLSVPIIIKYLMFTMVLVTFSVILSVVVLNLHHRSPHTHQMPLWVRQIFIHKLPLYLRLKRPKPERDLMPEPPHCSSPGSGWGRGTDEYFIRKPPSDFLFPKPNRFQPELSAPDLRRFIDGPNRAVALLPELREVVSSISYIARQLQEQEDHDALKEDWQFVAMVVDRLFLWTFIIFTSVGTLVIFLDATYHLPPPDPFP
T1 sequence (Q07001 whole entry): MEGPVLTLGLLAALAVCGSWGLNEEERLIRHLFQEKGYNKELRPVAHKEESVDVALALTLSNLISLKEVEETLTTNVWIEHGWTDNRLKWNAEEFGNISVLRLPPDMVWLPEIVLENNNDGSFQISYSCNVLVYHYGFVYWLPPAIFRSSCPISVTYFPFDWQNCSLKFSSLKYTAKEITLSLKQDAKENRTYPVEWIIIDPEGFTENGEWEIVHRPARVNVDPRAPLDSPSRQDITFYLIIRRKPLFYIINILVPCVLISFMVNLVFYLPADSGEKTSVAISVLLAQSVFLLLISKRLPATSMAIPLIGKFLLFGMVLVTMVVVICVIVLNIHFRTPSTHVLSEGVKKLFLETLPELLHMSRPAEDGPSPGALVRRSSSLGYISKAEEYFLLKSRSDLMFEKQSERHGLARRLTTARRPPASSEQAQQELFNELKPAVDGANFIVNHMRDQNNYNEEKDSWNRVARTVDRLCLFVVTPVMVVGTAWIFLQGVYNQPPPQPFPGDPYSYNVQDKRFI
alpha3beta4 nAChR (neuronal acetylcholine receptor alpha3/beta4), sequence (P04757 whole entry): as the sequence (P04757 whole entry) above
alpha3beta4 nAChR (neuronal acetylcholine receptor alpha3/beta4), sequence (P12392 whole entry): as the sequence (P12392 whole entry) above

For `c1cncc(N2CCCNCC2)c1`, the Ki stood at 366 nM in data set [1]; 71.6 nM in data set [2]; 1.1 nM in data set [3]; 3.4 nM in data set [4]; 5.1 nM in [5]; 62 nM in data set [6]. In [7], this compound showed a Ki of 3.3 nM.
Consider `COCC[C@@H]1C[C@H]1c1cncc(N2C[C@@H]3C[C@H]2CN3)c1`, for which the IC50 in data set [8] and in data set [9] was over 10000 nM throughout. Moreover, the Ki in [2] turned out to be 8450 nM; in data set [3], 43.1 nM; in data set [5] it was 617 nM. Besides, the EC50 in data set [10] and in data set [11] was over 10000 nM throughout.
For `COCC[C@@H]1C[C@H]1c1cncc(N2CCCNCC2)c1`, the figures for the IC50 in data set [8], in data set [9] and in [14] were over 10000 nM, over 10000 nM and 15.7 nM, respectively. The Ki in data set [1] was over 10000 nM; in [2], 168 nM; in [3] it was 0.3 nM; in data set [4] it was 0.5 nM; in [5], 15.8 nM; in data set [6], 256 nM. In addition, the Ki in [7] turned out to be 2.7 nM. Besides, the outcome in data set [12] was Active. Further, the Efficacy in data set [13] is 63%; in data set [14], 79%; in data set [15] it was -5.6%. The EC50 in [10] was over 10000 nM; in [11] it was over 10000 nM; in data set [16] it was 17.1 nM.
Regarding `COCC[C@H]1C[C@@H]1c1cncc(N2CCCN(C)CC2)c1`, the values for the IC50 in data set [8], in data set [9] and in data set [14] were over 10000 nM, over 10000 nM and over 1000 nM, respectively. The Ki in data set [2] is 4810 nM; in data set [3], 18.1 nM; in [4], 25.4 nM; in data set [5], 681 nM; in data set [7], 33.8 nM. Further, the pIC50 in [14] (sh-ep1) was under 6. Also, the results for the EC50 in [10], in data set [11] and in [16] were over 10000 nM, over 10000 nM and over 1000 nM, respectively. Moreover, in [16] (sh-ep1), the pEC50 was under 6.
As to `CN1CCCN(c2cncc(-c3cc(CCO)no3)c2)CC1`, the IC50 in [8] and in [9] was over 10000 nM throughout. Moreover, the Ki was 4940 nM in data set [2], 46.3 nM in data set [3], 1040 nM in data set [5] and over 10000 nM in data set [6]. The EC50 in data set [10] and in data set [11] was over 10000 nM throughout. Also, the inhibition at 10 µM in data set [17] is under 50%.
As for `c1cncc(N2CC3CC2CN3)c1` (stereo not drawn), the Ki in [1] came to 64.6 nM; in data set [2] it was 7.7 nM; in data set [3], 0.3 nM; in data set [4] it was 1 nM; in data set [5], 3.1 nM; in [6], 15.2 nM. The compound also came in with a Ki in data set [7] of 0.8 nM.
On to `COCC[C@H]1C[C@@H]1c1cncc(N2CCCNCC2)c1`, for which the Activity result in data set [18] is “Dose-dependent effect”. The IC50 is over 10000 nM in data set [8], over 10000 nM in data set [9] and 16 nM in data set [14]. The Ki in data set [1] is over 10000 nM; in [2], 151 nM; in data set [3], 0.3 nM; in [4], 0.7 nM; in [5] it was 17 nM; in [6] it was 460 nM. Further, the Ki in [7] was determined as 2.7 nM. Besides, the Efficacy in data set [13] is 81%; in data set [14] it was 74%; in data set [15] it was -9.3%. For the same compound, the EC50 was over 10000 nM in data set [10], over 10000 nM in [11] and 15.9 nM in data set [16]. In data set [19], the outcome was Active.
For the compound `OCCc1cc(-c2cncc(N3CCCNCC3)c2)on1`, the results for the IC50 in data set [8], in data set [9] and in [14] were over 10000 nM, over 10000 nM and 50.8 nM, respectively. The Ki in [1] came to 8100 nM; in [2], 67.6 nM; in data set [3], 0.8 nM; in data set [4], 0.8 nM; in [5] it was 42 nM; in [6], 331 nM. In data set [7], this compound returned a Ki of 3.5 nM. Also, the outcome in [12] was Active. The Efficacy in [13] is 58%; in [14], 68%; in [15], -5%. The EC50 in [10] is over 10000 nM; in data set [11], over 10000 nM; in data set [16] it was 30.9 nM.
As to `COCC[C@H]1C[C@@H]1c1cncc(N2C[C@@H]3C[C@H]2CN3)c1`, the IC50 in data set [8] and in data set [9] was over 10000 nM in each case. Also, the Ki in [2] amounted to 1340 nM; in data set [3] it was 3.1 nM; in [5] it was 141 nM; in [6] it was 4810 nM. Further, the EC50 in data set [10] and in data set [11] was over 10000 nM throughout.

These data come from ChEMBL document CHEMBL3877245 (Eur J Med Chem, 2016).
